# Data published in ChEMBL document CHEMBL3351297, “In Vitro Antibacterial Activity of Prenylated Guanidine Alkaloids from Pterogyne nitens and Synthetic Analogues” (2014).
# Key:
# Staphylococcus aureus [1] = assay: Antimicrobial activity against multi-drug-resistant Staphylococcus aureus SA-1199B expressing NorA efflux pump assessed as absence of growth after 18 hrs by MTT assay; type: functional
# Summary of the method: (§1)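 Strains were pre-grown on nutrient agar for 24 h at 37 °C. Inoculum was 1 × 10^6 cfu/mL in normal saline, set against a 0.5 McFarland standard. Compounds were dissolved in DMSO and serially diluted in cation-adjusted Mueller-Hinton broth (20 mg/L Ca2+, 10 mg/L Mg2+) over 512 to 0.5 mg/L. Plates ran 18 h at 37 °C. MTT was added for 20 min; blue meant growth. MIC is the lowest concentration without growth.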
# Staphylococcus aureus [2] = assay: Antimicrobial activity against methicillin-resistant Staphylococcus aureus XU212 assessed as absence of growth after 18 hrs by MTT assay; type: functional; settings: XU212, 18 h; summary of the method: as §1
# Staphylococcus aureus [3] = assay: Antimicrobial activity against Staphylococcus aureus ATCC25943 assessed as absence of growth after 18 hrs by MTT assay; type: functional; settings: ATCC25943, 18 h; summary of the method: as §1
# Staphylococcus aureus [4] = assay: Antimicrobial activity against methicillin-resistant Staphylococcus aureus EMRSA-15 assessed as absence of growth after 18 hrs by MTT assay; type: functional; settings: EMRSA-15, 18 h; summary of the method: as §1
# Staphylococcus aureus [5] = assay: Antimicrobial activity against methicillin-resistant Staphylococcus aureus EMRSA-16 assessed as absence of growth after 18 hrs by MTT assay; type: functional; settings: EMRSA-16, 18 h; summary of the method: as §1
# Staphylococcus aureus [6] = assay: Antimicrobial activity against macrolide-resistant Staphylococcus aureus RN4220 assessed as absence of growth after 18 hrs by MTT assay; settings: RN4220, 18 h
# Staphylococcus aureus [7] = assay: Bactericidal activity against multi-drug-resistant Staphylococcus aureus SA-1199B expressing NorA efflux pump incubated for 24 hrs followed by transfer to Petri dishes and measured after 24 hrs; settings: read-out: MBC99.9
SMILES,MIC (Staphylococcus aureus [1]),MIC (Staphylococcus aureus [2]),MIC (Staphylococcus aureus [3]),MIC (Staphylococcus aureus [4]),MIC (Staphylococcus aureus [5]),MIC (Staphylococcus aureus [6]),MBC (Staphylococcus aureus [7])
CC(C)=CCC/C(C)=C/CN(C)C(=N)N(C)C/C=C(\C)CCC=C(C)C [NITENSIDINE C],32 µg/mL,8 µg/mL,16 µg/mL,32 µg/mL,8 µg/mL,16 µg/mL,
CC(C)=CCC/C(C)=C/CNC(=N)NC/C=C(\C)CCC=C(C)C [NITENSIDINE A],32 µg/mL,8 µg/mL,16 µg/mL,16 µg/mL,8 µg/mL,16 µg/mL,
CC(C)=CCC/C(C)=C/C=N/C(N)N,32 µg/mL,8 µg/mL,16 µg/mL,16 µg/mL,8 µg/mL,16 µg/mL,
CC(C)=CCC/C(C)=C/CNC(=O)NC/C=C(\C)CCC=C(C)C,> 512 µg/mL,> 512 µg/mL,> 512 µg/mL,> 512 µg/mL,> 512 µg/mL,> 512 µg/mL,
CC(C)=CCNC(=N)NCC=C(C)C [PTEROGYNIDINE],4 µg/mL,4 µg/mL,4 µg/mL,4 µg/mL,4 µg/mL,4 µg/mL,4 µg/mL
CC(C)=CCN=C(N)N [GALEGINE],4 µg/mL,4 µg/mL,4 µg/mL,4 µg/mL,4 µg/mL,4 µg/mL,4 µg/mL
CC(C)=C/C=C/C1(C)CCN=C(N)N1 (configuration not stated) [NITENSIDINE E],32 µg/mL,8 µg/mL,16 µg/mL,32 µg/mL,8 µg/mL,16 µg/mL,
CCn1cc(C(=O)O)c(=O)c2cc(F)c(N3CCNCC3)cc21 [NORFLOXACIN],32 µg/mL,8 µg/mL,0.5 µg/mL,0.5 µg/mL,128 µg/mL,0.5 µg/mL,
CC(C)=CCN=C(NCC=C(C)C)NCC=C(C)C,> 512 µg/mL,> 512 µg/mL,> 512 µg/mL,> 512 µg/mL,> 512 µg/mL,> 512 µg/mL,
CC(C)=CCC/C(C)=C/CNC(=S)NC/C=C(\C)CCC=C(C)C,128 µg/mL,128 µg/mL,128 µg/mL,> 512 µg/mL,32 µg/mL,128 µg/mL,
